Data on 13 compounds can be found in ChEMBL document CHEMBL2429751, “Diterpenoids and sesquiterpenoids from the roots of Illicium majus” (J Nat Prod, 2013).

For data set [1], the system named is Coxsackievirus B3. Kind of data set: Antiviral activity against Coxsackievirus B3 infected in African green monkey Vero cells assessed as protection against virus-induced cytopathic effect after 48 hrs by Reed-Muench analysis. The format is functional, organism-based. An outline of the steps:
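Confluent Vero monolayers were infected with 100 TCID50 Cox B3 and allowed 1 h adsorption at 37 °C. Cells were PBS-washed, then kept at 37 °C in maintenance medium with 2% FBS, with or without graded compound concentrations. CPE was scored once virus controls reached 4+, and IC50 was derived by Reed–Muench analysis.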
(Cytopathic effects are the visible damage that an infection or toxin causes in cultured cells.)

The test system of data set [2] is Coxsackievirus B3. Kind of data set: Selectivity index, ratio of TC50 for African green monkey Vero cells to IC50 for Coxsackievirus B3. The following applies: read-out: Selectivity Index. In kind it is toxicity, cell-based. The essentials:
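SI is TC50/IC50. TC50 comes from 48 h Vero CPE cytotoxicity and IC50 from Cox B3 (100 TCID50) CPE inhibition in Vero cells, both by Reed–Muench analysis.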

Another data set concerns Vero. Description: Cytotoxicity against African green monkey Vero cells after 48 hrs by Reed-Muench analysis. In kind it is cell-based. Also on record: unit not given here. The following applies: chlorocebus sabaeus. An outline of the steps: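 Vero cells were seeded and, after 24 h, exposed to graded compound concentrations for 48 h at 37 °C under 5% CO2. Cell damage was scored microscopically as CPE, and TC50 was calculated by Reed–Muench analysis.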

Calls of active or inactive are those of the source. No cut-off for these calls is given here.

As for `C[C@]1(CO)CCC[C@]2(C)c3ccc([C@@](C)(O)CO)cc3CC[C@@H]12`, the outcome with Coxsackievirus B3 [1] was inactive. Same read-out and setting: the value for `CC(C)(O)c1ccc2c(c1)C(=O)C[C@H]1[C@@](C)(CO)CCC[C@]21C` was “inactive”. On the same count and under the same terms, the same measure for `C[C@@]12COC(=O)[C@]1(C)[C@@H](OC(=O)c1ccccc1)[C@]13CC(=O)O[C@@]1(C)CC[C@]23O`: “inactive”. With `C[C@@]12COC(=O)[C@]1(C)[C@@H](O)[C@@]13CC(=O)O[C@@]21CC=C3CO[C@@H]1O[C@H](CO)[C@@H](O)[C@H](O)[C@H]1O`, the selectivity ratio with Coxsackievirus B3 [2] stood at 3.9. This compound also gave a TC50 with Vero of 200. Besides, the IC50 with Coxsackievirus B3 [1] turned out to be 51.7. Consider `CC(C)c1ccc2c(c1)CC[C@H]1[C@@](C)(C(=O)O)CCC[C@]21C`, for which the selectivity ratio in the data set on Coxsackievirus B3 [2] was found to be 6.7. Take `C[C@](O)(CO)c1ccc2c(c1)CC[C@H]1[C@@](C)(C(=O)O)CCC[C@]21C`: the selectivity ratio in the data set on Coxsackievirus B3 [2] turned out to be 6.2. The compound also yielded a TC50 with Vero of 138.7. The IC50 in the data set with Coxsackievirus B3 [1] is given as 22.2. For `C[C@]1(CO)CCC[C@]2(C)c3ccc([C@](C)(O)CO)cc3CC[C@@H]12`, the result in the data set with Coxsackievirus B3 [1] was inactive. On to `C[C@@H](CO)c1ccc2c(c1)CC[C@H]1[C@@](C)(C(=O)O)CCC[C@]21C`, for which, in the data set on Coxsackievirus B3 [2], the selectivity ratio came to 5.2. The compound further had a TC50 with Vero of 66.7. In addition, in the data set with Coxsackievirus B3 [1], the IC50 came to 12.8. On to `C[C@@H]1CC[C@@]23O[C@@]4(O)C[C@@]12[C@@H](O)C(=O)OC[C@@]3(CO[C@@H]1O[C@H](CO)[C@@H](O)[C@H](O)[C@H]1O)[C@@]4(C)O`, for which the outcome in the data set with Coxsackievirus B3 [1] was inactive.

As to `C[C@H](CO)c1ccc2c(c1)CC[C@H]1[C@@](C)(C(=O)O)CCC[C@]21C`, the selectivity ratio with Coxsackievirus B3 [2] came out at 8. The TC50 in the data set on Vero is 138.7. Also, the IC50 in the data set on Coxsackievirus B3 [1] stood at 17.4.

As to `CC(C)(O)c1ccc2c(c1)C(=O)C[C@H]1[C@@](C)(C(=O)O)CCC[C@]21C`, the selectivity ratio with Coxsackievirus B3 [2] is 3.9. For `C[C@@H]1CC[C@@]23O[C@@]4(O)C[C@@]12[C@@H](O)C(=O)OC[C@@]3(CO)[C@@]4(C)O`, in the data set with Coxsackievirus B3 [2], the selectivity ratio came to 3. Also, the TC50 in the data set on Vero worked out at 200. Besides, the IC50 in the data set with Coxsackievirus B3 [1] came to 66.7. Consider `CC1=C(C(=O)O[C@@]23OC[C@]4(C)[C@@]5(O)CC[C@@H](C)[C@@]5(CC(=O)[C@]24C)[C@H]3O)CCC1=O`, for which the selectivity ratio in the data set with Coxsackievirus B3 [2] stood at 3. This compound also showed a TC50 in the data set with Vero of 200. Besides, the IC50 in the data set on Coxsackievirus B3 [1] is recorded as 66.7.
